pEC50, pIC50: −log10 of the molar value.
Key:
[1] = Inhibition of HCV NS5B Cdelta21 RNA polymerase activity assessed as incorporation of [33P]-CTP into heteropolymer RNA template after 150 mins; design: species or system Hepacivirus hominis
Summary of the method: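 Radiolabeled nucleotide incorporation using 30 nM NS5B (Δ21) with 100 nM heteropolymer RNA template and 0.25 mM trinucleotide initiator. Buffer: 20 mM HEPES pH 7.3, 7.5 mM DTT, 20 units/mL RNasin, 10 mM MgCl₂, 60 mM NaCl, BSA, GTP/ATP/UTP, [³³P]-CTP with 20 nM CTP. Run 150 min at room temperature, EDTA-stopped, filter-washed, incorporated label counted. IC50 from 10 twofold dilutions in duplicate.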

[2] = test system: Hepatitis C virus; assay: Antiviral activity against HCV 1b con1 assessed as inhibition of viral RNA replication after 3 days by RT-PCR analysis; format: functional, organism-based, Hepacivirus hominis; conditions: Con1, 72 h
Summary of the method: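 Genotype 1b-Con1 replicon cells were seeded at 5000/well one day before dosing. Inhibitor was added at 0.5% final DMSO in medium with 5% FBS, and cells were harvested after 3 days. Replicon RNA was quantified by Taqman real-time RT-PCR normalized to GAPDH RNA. EC50 came from 10 serial twofold dilutions in duplicate.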

Row | SMILES | pIC50 [1] | pEC50 [2]
1 | O=C(NS(=O)(=O)C1CC1)c1c(-c2ccc[nH]c2=O)c2cc(Cl)ccc2n1Cc1ccccc1F | 8.30 | 6.57
2 | CS(=O)(=O)NCc1c(-c2ccc[nH]c2=O)c2cc(Cl)ccc2n1Cc1ccnc(N)c1 | < 4.70 | 
3 | Nc1cc(Cn2c(C(=O)NS(=O)(=O)c3ccccc3N)c(-c3ccc[nH]c3=O)c3cc(Cl)ccc32)ccn1 | 7.55 | 5.77
4 | Nc1cc(Cn2c(C(=O)NS(=O)(=O)c3cccc(Cl)c3)c(-c3ccc[nH]c3=O)c3cc(Cl)ccc32)ccn1 | 7.37 | 5.82
5 | Nc1cc(Cn2c(C(=O)NS(=O)(=O)c3ccccc3F)c(-c3ccc[nH]c3=O)c3cc(Cl)ccc32)ccn1 | 7.51 | 6.10
6 | Nc1cc(Cn2c(C(=O)NS(N)(=O)=O)c(-c3ccc[nH]c3=O)c3cc(Cl)ccc32)ccn1 | 7.54 | 5.66
7 | CS(=O)(=O)NC(=O)c1c(-n2c(=O)[nH]c3cscc3c2=O)c2cc(C(F)(F)F)ccc2n1Cc1ccccc1F | 7.82 | 6.15
8 | CS(=O)(=O)NCCS(=O)(=O)NC(=O)c1c(-c2ccc[nH]c2=O)c2cc(Cl)ccc2n1Cc1ccccc1F | 8.30 | 6.33
9 | CCS(=O)(=O)NC(=O)c1c(-c2ccc[nH]c2=O)c2cc(Cl)ccc2n1Cc1ccnc(N)c1 | 7.74 | 6.22
10 | CS(=O)(=O)NC(=O)c1c(-c2ccc[nH]c2=O)c2cc(Cl)ccc2n1Cc1ccccc1F | 7.48 | 6.64
11 | CC(C)(C)S(=O)(=O)NC(=O)c1c(-c2ccc[nH]c2=O)c2cc(Cl)ccc2n1Cc1ccnc(N)c1 | 7.51 | 6.00
12 | Nc1cc(Cn2c(C3=NS(=O)(=O)c4ccccc4N3)c(-c3ccc[nH]c3=O)c3cc(Cl)ccc32)ccn1 | 7.92 | 6.22
13 | CC(C)S(=O)(=O)NC(=O)c1c(-c2ccc[nH]c2=O)c2cc(Cl)ccc2n1Cc1ccccc1F | 7.89 | 6.40
14 | CS(=O)(=O)Nc1cccc(S(=O)(=O)NC(=O)c2c(-c3ccc[nH]c3=O)c3cc(Cl)ccc3n2Cc2ccccc2F)c1 | 7.74 | 7.70
15 | Nc1cc(Cn2c(C(=O)NS(=O)(=O)c3cc(F)cc(F)c3)c(-c3ccc[nH]c3=O)c3cc(Cl)ccc32)ccn1 | 7.59 | 6.15
16 | N#Cc1ccc(S(=O)(=O)NC(=O)c2c(-c3ccc[nH]c3=O)c3cc(Cl)ccc3n2Cc2ccnc(N)c2)cc1 | 7.44 | 5.77
17 | CS(=O)(=O)NC(=O)c1c(-c2ccc[nH]c2=O)c2cc(C(F)(F)F)ccc2n1Cc1ccccc1F | 8.22 | 6.92
18 | CCNS(=O)(=O)c1c(-c2ccc[nH]c2=O)c2cc(Cl)ccc2n1Cc1ccc(F)cc1F | 5.52 | 
19 | O=C(NS(=O)(=O)CCCCl)c1c(-c2ccc[nH]c2=O)c2cc(Cl)ccc2n1Cc1ccccc1F | 8.10 | 5.55
20 | O=c1[nH]cccc1-c1c(-c2nc3ccccc3[nH]2)n(Cc2ccc(F)cc2F)c2ccc(Cl)cc12 | 6.24 | 5.10
21 | Nc1cc(Cn2c(C(=O)NS(=O)(=O)Cc3ccccc3)c(-c3ccc[nH]c3=O)c3cc(Cl)ccc32)ccn1 | 7.62 | 5.92
22 | COC(=O)c1ccc(S(=O)(=O)NC(=O)c2c(-c3ccc[nH]c3=O)c3cc(Cl)ccc3n2Cc2ccnc(N)c2)cc1 | 7.49 | 5.96

Row | SMILES | pIC50 [1] | pEC50 [2]
23 | Nc1ccc(S(=O)(=O)NC(=O)c2c(-c3ccc[nH]c3=O)c3cc(Cl)ccc3n2Cc2ccnc(N)c2)cc1 | 7.46 | 6.40
24 | CS(=O)(=O)NC(=O)c1c(-c2ccc[nH]c2=O)c2cc(Cl)ccc2n1Cc1ccc(F)cc1F | 7.39 | 5.66
25 | Cc1ccc(S(=O)(=O)NC(=O)c2c(-c3ccc[nH]c3=O)c3cc(Cl)ccc3n2Cc2ccnc(N)c2)cc1 | 7.72 | 6.22
26 | CS(=O)(=O)NC(=O)c1c(-c2ccc[nH]c2=O)c2cc(Cl)ccc2n1Cc1ccnc(N)c1 | 7.74 | 6.52
27 | Nc1cc(Cn2c(C(=O)NS(=O)(=O)c3ccccc3)c(-c3ccc[nH]c3=O)c3cc(Cl)ccc32)ccn1 | 7.80 | 6.40
28 | O=C(NS(=O)(=O)C1CCCC1)c1c(-c2ccc[nH]c2=O)c2cc(Cl)ccc2n1Cc1ccccc1F | 7.55 | 5.85
29 | N#Cc1c(-c2ccc[nH]c2=O)c2cc(Cl)ccc2n1Cc1ccnc(N)c1 | < 4.70 | 5.08
30 | COc1ccc(S(=O)(=O)NC(=O)c2c(-c3ccc[nH]c3=O)c3cc(Cl)ccc3n2Cc2ccnc(N)c2)cc1 | 7.66 | 6.30
31 | CS(=O)(=O)NC(=O)c1c(-c2c[nH]c(=O)[nH]c2=O)c2cc(Cl)ccc2n1Cc1ccnc(N)c1 | 7.57 | 5.52
32 | Nc1cc(Cn2c(C(=O)NS(=O)(=O)c3cc(F)ccc3F)c(-c3ccc[nH]c3=O)c3cc(Cl)ccc32)ccn1 | 7.55 | 6.15
33 | Nc1cc(Cn2c(C(=O)NS(=O)(=O)c3ccc(O)cc3)c(-c3ccc[nH]c3=O)c3cc(Cl)ccc32)ccn1 | 7.62 | 7.00
34 | COC(=O)c1cccc(S(=O)(=O)NC(=O)c2c(-c3ccc[nH]c3=O)c3cc(Cl)ccc3n2Cc2ccnc(N)c2)c1 | 7.57 | 6.52
35 | CS(=O)(=O)NC(=O)Cc1c(-c2ccc[nH]c2=O)c2cc(Cl)ccc2n1Cc1ccnc(N)c1 | 5.66 | 
36 | Cc1cc(F)ccc1S(=O)(=O)NC(=O)c1c(-c2ccc[nH]c2=O)c2cc(Cl)ccc2n1Cc1ccnc(N)c1 | 7.47 | 5.72
37 | Nc1cccc(S(=O)(=O)NC(=O)c2c(-c3ccc[nH]c3=O)c3cc(Cl)ccc3n2Cc2ccnc(N)c2)c1 | 7.44 | 6.00
38 | CS(=O)(=O)Nc1ccc(S(=O)(=O)NC(=O)c2c(-c3ccc[nH]c3=O)c3cc(Cl)ccc3n2Cc2ccnc(N)c2)cc1 | 7.70 | 6.30
39 | Nc1cc(Cn2c(C(=O)NS(=O)(=O)c3cccc(S(N)(=O)=O)c3)c(-c3ccc[nH]c3=O)c3cc(Cl)ccc32)ccn1 | 7.47 | 5.72
40 | CS(=O)(=O)Nc1cccc(S(=O)(=O)NC(=O)c2c(-c3ccc[nH]c3=O)c3cc(Cl)ccc3n2Cc2ccnc(N)c2)c1 |  | 7.96
41 | NS(=O)(=O)c1c(-c2ccc[nH]c2=O)c2cc(Cl)ccc2n1Cc1ccc(F)cc1F | 5.57 | 
42 | Nc1cc(Cn2c(C(=O)NS(=O)(=O)c3ccc(F)cc3F)c(-c3ccc[nH]c3=O)c3cc(Cl)ccc32)ccn1 | 7.31 | 5.80
43 | CCOC(=O)c1c(-c2ccc[nH]c2=O)c2cc(Cl)ccc2n1Cc1ccnc(N)c1 | < 4.70 | 
44 | Nc1cc(Cn2c(CC(=O)O)c(-c3ccc[nH]c3=O)c3cc(Cl)ccc32)ccn1 | 5.15 | 
